The structures appear in SMILES notation. The source made the active and inactive calls. No cut-off for these calls is given here.

A short description of assay [1]: Relative potency compared to that of Alloxan in albino rats. Format: functional.
Assay [2] concerns Rattus norvegicus. Briefly: Diabetogenic activity in Lewis strain of albino rats after iv administration. Format: functional. The method, boiled down: (§1)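 Male Lewis rats (200-230 g), 24 per dose level, fasted 12 h, then dosed by tail-vein iv injection, or ip as a saline suspension when poorly soluble. A rat counted as diabetic if glucosuria (>1%) appeared within 24 h and persisted 5 days. Blood sugar and islet histology were also observed. The dose making 50% of animals diabetic (ED50, mmol/kg) was estimated graphically.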

Assay [3] in a line: Relative potency compared to that of streptozotocin in albino rats. Format: functional.
The test system of assay [4] is Rattus norvegicus. Briefly: Diabetogenic activity in Lewis strain of albino rats after iv administration; Inactive nondiabetogenic at the dose 2 g/kg ip; inactive. Type of assay: functional, organism-based. The method, boiled down: as §1
Assay [5] in a line: Relative potency compared to that of Alloxan in albino rats; Inactive nondiabetogenic at the dose 2 g/kg ip; inactive. Type of assay: functional.
Assay [6] can be described thus: Relative potency compared to that of streptozotocin in albino rats; Inactive nondiabetogenic at the dose 2 g/kg ip; inactive. Type of assay: functional.
Assay [7] deals with Rattus norvegicus. Briefly: Diabetogenic activity in Lewis strain of albino rats after ip administration. Type of assay: functional. The method, boiled down:
as §1

Where [8] appears, read: Rattus norvegicus, iv, read-out: ED50.

The ED50 is the dose at which the effect has come halfway, by size or by number of responders. With `Br.N=C1C(=O)NC(=O)NC1=O`, the results for the Relative potency in assay [1] and in assay [3] were 1.9 and 0.9, respectively. In the assay on Rattus norvegicus [2] (setting [8]), the ED50 turned out to be 160 µmol/kg.

Take `NC(=O)NC1(N)C(=O)NC(=O)NC1=O`: the ED50 result in the assay on Rattus norvegicus [4] was “inactive”. Moreover, the Relative potency entry in assay [5] and in assay [6] was “inactive” throughout.

With `O=C1NC(=O)C2(O)NC(=O)NC2(O)N1` (configuration not stated), in assay [1], the Relative potency is reported as 1.1. The compound also showed an ED50 in the assay with Rattus norvegicus [7] of 1060 µmol/kg.

As to `Cl.NC1(O)C(=O)NC(=O)NC1=O`, the figures for the Relative potency in assay [1] and in assay [3] were 2.2 and 1.1, respectively. Moreover, in the assay with Rattus norvegicus [2], it took a dose of 140 µmol/kg to reach the 50% effect level (ED50).

For `CN(N=O)C(=O)N[C@@H](C=O)[C@@H](O)[C@H](O)[C@H](O)CO` [STREPTOZOCIN], the Relative potency amounted to 2.1 in assay [1] and 1 in assay [3]. In the assay with Rattus norvegicus [2] (setting [8]), the ED50 amounted to 150 µmol/kg.

Take `Br.NC1(O)C(=O)NC(=O)NC1=O`: the Relative potency in assay [1] amounted to 2.1; in assay [3] it was 1. In addition, the median effective dose (ED50) in the assay with Rattus norvegicus [2] (setting [8]) was determined as 150 µmol/kg.

Take `NC(=O)NC1(O)C(=O)NC(=O)NC1=O`: the Relative potency in assay [1] was 2.1; in assay [3] it was 1. The ED50 in the assay with Rattus norvegicus [2] (setting [8]) came out at 150 µmol/kg.

On to `O=C1NC(=O)C(O)(O)C(=O)N1`, for which the values for the Relative potency in assay [1] and in assay [3] were 1 and 0.5, respectively. Also, the 50% effective dose (ED50) with Rattus norvegicus [2] (setting [8]) came to 310 µmol/kg; with Rattus norvegicus [7] it was 1120 µmol/kg.

As to `Cl.N=C1C(=O)NC(=O)NC1=O`, the Relative potency was found to be 2.2 in assay [1] and 1.1 in assay [3]. The same compound came in with an ED50 with Rattus norvegicus [2] of 140 µmol/kg.

These data come from ChEMBL document CHEMBL1122234, “Oxidation of uric acid. 4. Synthesis, structure, and diabetogenic action of 5-imino-2,4,6(1H,3H,5H)-pyrimidinetrione salts and their alloxan-like covalent adducts” (1983).
